Experimental data published in publication PMC3424002 (ACS medicinal chemistry letters, 2012).
“Also recorded” adds a separate entry of the source.

Columns and labels:
[1] = system: mGluR5; details: 10 mg/kg, mouse brain; cited from earlier work
[2] = system: mice; assay: Novel open-field test; type: in vivo, mouse; details: for locomotor activity / amount of time spent in the center of the novel open-field: i.p. 15 minutes prior to testing; for locomotor activity: Figure 3A; for amount of time spent in the center of the novel open-field: Figure 3B
Summary of the method: (§1)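 Mice received test compound by ip injection 15 min before testing, with each compound compared against its own within-group vehicle cohort. Compounds were suspended in 2% ethanol, 10% Tween 80 and water; one reference NAM was instead dissolved in saline. Prototypical mGluR5 NAMs served as positive controls. There were 10–12 mice per dose, and data are means ± SEM analysed by one-way ANOVA with Bonferroni post hoc test.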

[3] = system: mice; assay: Light-dark box test; type: in vivo, mouse; details: i.p. 15 minutes prior to testing; for proportion of time spent in the light compartment: Figure 3C; for number of compartment transitions: Figure 3D
Summary of the method: as §1

[4] = system: mice; assay: Mouse models of anxiety-like behaviors; type: in vivo; details: for doses giving statistically significant effects consistent with anxiolysis: i.p., open-field and light-dark box tests
[5] = target: rat mGluR5 (Rattus norvegicus, UniProt P31424); type: cell-based; details: for effect on IP1 levels / accumulation: in the absence of QA (agonist)
Sequence of rat mGluR5 (P31424 21-1203): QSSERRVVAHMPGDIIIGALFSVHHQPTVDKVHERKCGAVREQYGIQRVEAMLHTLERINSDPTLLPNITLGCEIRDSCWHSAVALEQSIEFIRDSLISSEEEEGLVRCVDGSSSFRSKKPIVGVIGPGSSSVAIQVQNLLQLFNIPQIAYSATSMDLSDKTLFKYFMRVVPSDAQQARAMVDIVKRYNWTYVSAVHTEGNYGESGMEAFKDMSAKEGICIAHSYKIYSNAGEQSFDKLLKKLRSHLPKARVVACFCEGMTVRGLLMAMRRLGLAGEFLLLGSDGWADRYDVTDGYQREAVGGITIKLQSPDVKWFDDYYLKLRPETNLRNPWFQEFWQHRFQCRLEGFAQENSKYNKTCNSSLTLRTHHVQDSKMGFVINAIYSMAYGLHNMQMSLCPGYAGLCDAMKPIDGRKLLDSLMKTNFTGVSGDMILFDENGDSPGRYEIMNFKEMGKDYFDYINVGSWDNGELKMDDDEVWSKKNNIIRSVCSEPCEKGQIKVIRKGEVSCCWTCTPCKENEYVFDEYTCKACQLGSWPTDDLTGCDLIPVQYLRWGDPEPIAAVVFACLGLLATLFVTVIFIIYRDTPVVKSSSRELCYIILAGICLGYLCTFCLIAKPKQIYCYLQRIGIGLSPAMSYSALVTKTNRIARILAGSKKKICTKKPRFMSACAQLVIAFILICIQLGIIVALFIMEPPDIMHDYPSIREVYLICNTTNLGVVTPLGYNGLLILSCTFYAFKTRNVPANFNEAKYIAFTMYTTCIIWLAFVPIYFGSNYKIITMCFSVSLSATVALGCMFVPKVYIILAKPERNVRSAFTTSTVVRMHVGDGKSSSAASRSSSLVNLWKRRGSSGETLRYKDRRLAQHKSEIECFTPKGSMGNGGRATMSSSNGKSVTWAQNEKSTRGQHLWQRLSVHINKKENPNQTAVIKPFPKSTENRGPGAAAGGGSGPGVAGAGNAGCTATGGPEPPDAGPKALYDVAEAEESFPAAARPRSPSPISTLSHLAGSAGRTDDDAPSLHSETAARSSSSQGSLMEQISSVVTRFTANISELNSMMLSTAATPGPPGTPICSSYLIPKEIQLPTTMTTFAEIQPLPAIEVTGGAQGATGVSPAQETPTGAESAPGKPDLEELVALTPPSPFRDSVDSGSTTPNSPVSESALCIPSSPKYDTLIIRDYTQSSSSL

[6] = target: mGluR5 (Rattus norvegicus, UniProt P31424); assay: Displacement of [3H]1; type: binding; details: ratio of Ki values versus 1 (MPEP)
Sequence of mGluR5 (Rattus norvegicus, UniProt P31424) (P31424 21-1203): as above

[7] = system: 63 additional receptors and ion channels; assay: Screening in 63 additional receptors and ion channels; type: binding; details: 100 nM; any of 63 additional receptors and ion channels

Cc1cccc(C#Cc2ccccc2)n1 [Compound 1, 2-methyl-6-(phenylethynyl)pyridine, reference compound]
mGluR5 receptor occupancy [1]: full | overall / locomotor activity at the highest tested doses [2]: no corresponding loss of locomotor activity | locomotor activity [2]: dose-dependently increased | amount of time spent in the center of the novel open-field [2]: dose-dependently increased | proportion of time spent in the light compartment [3]: dose-dependently increased | number of compartment transitions [3]: dose-dependently increased | anxiolytic effects at the highest tested doses [4]: loss of anxiolytic effects | doses giving statistically significant effects consistent with anxiolysis [4]: 3 to 30 mg/kg | effect on IP1 levels / accumulation [5]: potently decreased IP1 levels from baseline; also recorded: dose-dependent inverse agonism

Cc1nc(C#Cc2cccnc2)cs1 [Compound 2, 3-((2-methyl-1,3-thiazol-4-yl)ethynyl)pyridine, reference compound]
locomotor activity [2]: dose-dependently increased | amount of time spent in the center of the novel open-field [2]: dose-dependently increased | proportion of time spent in the light compartment [3]: dose-dependently increased | number of compartment transitions [3]: dose-dependently increased | doses giving statistically significant effects consistent with anxiolysis [4]: 10 mg/kg | effect on IP1 levels / accumulation [5]: potently decreased IP1 levels from baseline; also recorded: dose-dependent inverse agonism

Cc1cccc(C#Cc2cc(F)cc(C#N)c2)n1 [Compound 7i]
overall / locomotor activity at the highest tested doses [2]: no corresponding loss of locomotor activity | locomotor activity [2]: dose-dependently increased | amount of time spent in the center of the novel open-field [2]: dose-dependently increased | proportion of time spent in the light compartment [3]: dose-dependently increased | number of compartment transitions [3]: dose-dependently increased | anxiolytic effects at the highest tested doses [4]: loss of anxiolytic effects | doses giving statistically significant effects consistent with anxiolysis [4]: 0.3 mg/kg | effect on IP1 levels / accumulation [5]: potently decreased IP1 levels from baseline; also recorded: dose-dependent inverse agonism | fold increase in mGluR5 binding affinity over compound 1 [6]: approximately 24 fold | inhibition of binding at other targets [7]: < 13%

N#Cc1cc(F)cc(C#Cc2cccc(C#N)n2)c1 [Compound 7j]
overall / locomotor activity at the highest tested doses [2]: depression in overall activity | locomotor activity [2]: dose-dependently increased | amount of time spent in the center of the novel open-field [2]: dose-dependently increased | proportion of time spent in the light compartment [3]: dose-dependently increased | number of compartment transitions [3]: dose-dependently increased | anxiolytic effects at the highest tested doses [4]: loss of anxiolytic effects | doses giving statistically significant effects consistent with anxiolysis [4]: 0.1 to 0.3 mg/kg | effect on IP1 levels / accumulation [5]: potently decreased IP1 levels from baseline; also recorded: dose-dependent inverse agonism

N[C@@H](Cn1oc(=O)[nH]c1=O)C(=O)O [QA, quisqualic acid]
effect on IP1 levels (agonist) ([5]; agonist stimulation of mGluR5): dose-dependently increased IP1 levels; also recorded: increased IP1 accumulation
